B1: Osa-1-4 twister ribozyme (parent)
chain: CCGCCUAACACUGCCAAUGCCGGUCCCAAGCCCGGAUAAAAGUGGAGGGGGCGG

Variants of: B1
Assay: self-cleavage, relative activity (ratio to wild type); higher = more cleavage; co-transcriptional
In short: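 Values are relative activity: the fraction cleaved, normalised to wild type. A doped DNA template for a 54-nucleotide twister ribozyme from Oryza sativa had 97 % wild-type base and 1 % of each other base at the 48 positions downstream of the cleavage site. The RNA was transcribed in vitro for 2 h at 37 °C so that it could cleave itself co-transcriptionally, then sequenced deeply, with cleavage status scored from the presence or absence of upstream sequence in reads.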

Point of comparison: C26U G34C, self-cleavage 0.56. Against it:
- C26G C32G — lower, 0.09
- C26G C32U — lower, 0.04
- C26G C32A — lower, 0.03
- C26A U12A — lower, 0.04
- C26A U12G — lower, 0.04
- C26A U12C — lower, 0.03
- C26U G50A — higher, 0.92
- C26U G50C — lower, 0.26
- C26U G50U — lower, 0.52
- C26U C52U — higher, 0.98
- C26U C52A — higher, 0.71
- C26U C52G — higher, 0.84
- C26G C33A — lower, 0.05
- C26G C33U — lower, 0.07
- C26G C33G — lower, 0.04
- C26G G53C — lower, 0.03
- C26G G53A — lower, 0.11
- C26G G53U — lower, 0.06
- C26U G48U — lower, 0.08
- C26U G48A — higher, 0.82
- C26U G48C — lower, 0.1
- C26G U24A — lower, 0.04
- C26G U24G — lower, 0.02
- C26G U24C — lower, 0.04
- C26G G45C — lower, 0.03
- C26G G45U — lower, 0.02
- C26G G45A — lower, 0.05
- C26G G30C — lower, 0.05
- C26G G30A — lower, 0.06
- C26G G30U — lower, 0.03
- C26U C32A — lower, 0.06
- C26U C32G — lower, 0.27
- C26U C32U — lower, 0.09
- C26G G51U — lower, 0.06
- C26G G51A — lower, 0.1
- C26G G51C — lower, 0.05
- C26A U24G — lower, 0.01
- C26A U24A — lower, 0.03
- C26A U24C — lower, 0.02
- C26G C31A — lower, 0.02
- C26G C31U — lower, 0.06
- C26G C31G — lower, 0.05
- C26G G54A — lower, 0.08
- C26G G54U — lower, 0.15
- C26G G54C — lower, 0.08
- C26U G51A — lower, 0.45
- C26U G51C — lower, 0.07
- C26U G51U — lower, 0.17
- C26G C9U — lower, 0.04
- C26G C9A — lower, 0.02
- C26G C9G — lower, 0.09
- C26G C27A — lower, 0.05
- C26G C27G — lower, 0.11
- C26G C27U — lower, 0.07
- C26G G19C — lower, 0.04
- C26G G19A — lower, 0.08
- C26G G19U — lower, 0.05
- C26G U37G — lower, 0.1
- C26G U37C — lower, 0.1
- C26G U37A — lower, 0.09
- C26U G42C — lower, 0.1
- C26U G42A — lower, 0.13
- C26U G42U — lower, 0.04
- C26U G35C — lower, 0.09
- C26U G35U — higher, 0.88
- C26U G35A — higher, 0.9
- C26U C27G — lower, 0.06
- C26U C27A — lower, 0.07
- C26U C27U — lower, 0.24
- C26A G54U — lower, 0.12
- C26G G34U — lower, 0.08
- C26G G34A — lower, 0.18
- C26G G34C — lower, 0.08
- C26U C33G — lower, 0.07
- C26U C33U — lower, 0.32
- C26U C33A — lower, 0.09
- C26G G50C — lower, 0.09
- C26G G50U — lower, 0.09
- C26G G50A — lower, 0.1
- C26A U37A — lower, 0.05
- C26A U37C — lower, 0.07
- C26A U37G — lower, 0.07
- C26G — lower, 0.09
- C26U — higher, 0.98
- C26G G42U — lower, 0.02
- C26G G42A — lower, 0.08
- C26G G42C — lower, 0.05
- C26G G44C — lower, 0.09
- C26G G44A — lower, 0.09
- C26G G44U — lower, 0.08
- C26U G53A — lower, 0.22
- C26U G53C — lower, 0.08
- C26U G23U — lower, 0.04
- C26U G23C — lower, 0.04
- C26U G23A — lower, 0.15
- C26U C31G — lower, 0.07
- C26U C31U — lower, 0.16
- C26U C31A — lower, 0.05
- C26U C9G — lower, 0.24
- C26U C9A — lower, 0.26
- C26U C9U — lower, 0.55
- C26U G13C — lower, 0.02
- C26U G13A — lower, 0.05
- C26U G13U — lower, 0.03
- C26A U18G — lower, 0.12
- C26A U18C — lower, 0.06
- C26A U18A — lower, 0.05
- C26U G34U — higher, 0.83
- C26U G34A — higher, 0.92
- C26G G48A — lower, 0.06
- C26G G48C — higher, 0.74
- C26G G48U — lower, 0.08
- C26U G45C — lower, 0.04
- C26U G45A — lower, 0.07
- C26U G45U — lower, 0.04
- C26U G30A — lower, 0.03
- C26U G30U — lower, 0.03
- C26U G30C — lower, 0.04
- C26G U12G — lower, 0.07
- C26G U12A — lower, 0.07
- C26G U12C — lower, 0.05
- C26G G49U — lower, 0.04
- C26G G49A — lower, 0.04
- C26G G49C — lower, 0.03
- C26G G23A — lower, 0.08
- C26G G23U — lower, 0.02
- C26G G23C — lower, 0.04
- C26G C52A — lower, 0.12
- C26G C52G — lower, 0.16
- C26G C52U — lower, 0.11
- C26G G22A — lower, 0.15
- C26G G22C — lower, 0.06
- C26G G22U — lower, 0.08
- C26U G44C — higher, 0.92
- C26U G44U — higher, 0.71
- C26U G44A — lower, 0.4
- C26G G47A — lower, 0.05
- C26G G47C — lower, 0.04
- C26G G47U — lower, 0.06
- C26G U18A — lower, 0.09
- C26G U18C — lower, 0.1
- C26G U18G — lower, 0.13
- C26U G22A — higher, 0.91
- C26U G22C — lower, 0.08
- C26U G22U — higher, 0.74
- C26U G19A — lower, 0.14
- C26U G19U — lower, 0.05
- C26U G19C — lower, 0.04
- C26G U43A — lower, 0.09
- C26G U43C — lower, 0.07
- C26G U43G — lower, 0.07
- C26G G35A — lower, 0.08
- C26G G35U — lower, 0.09
- C26G G35C — lower, 0.07
- C26A U43C — lower, 0.04
- C26A U43G — lower, 0.04
- C26A U43A — lower, 0.05
- C26G G13U — lower, 0.01
- C26G G13A — lower, 0.03
- C26G G13C — lower, 0.01
- C26U G47C — lower, 0.07
- C26U G47A — lower, 0.08
- C26U G47U — lower, 0.06
- C26U G49U — lower, 0.06
- C26U G49C — lower, 0.06
- C26U G49A — lower, 0.06

— the RNAGym collection of RNA variant scans (doi:10.1002/anie.201605470)
